Data taken from ChEMBL document CHEMBL3525995, “CYP3A-mediated generation of aldehyde and hydrazine in atazanavir metabolism” (Drug Metab Dispos, 2011).
One block for each compound: values may come before it.

Columns and labels:
[1] = Drug level in wild type mouse urine treated with 50 mg/kg, po atazanavir by LC-MS/MS analysis; type: ADME, organism-based; parameters: dose 50 mg/kg, dosed compound name Azazanavir, route oral; settings: in vivo
Method in brief: (§1)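 Wild-type mice (n = 4) got a single oral 50 mg/kg dose and were housed individually in metabolic cages for 18 h, with urine and feces collected. Urine was diluted 1:4 in 50% acetonitrile and centrifuged. Feces were homogenized in water (1 mg/10 μl), mixed 1:1 with acetonitrile and centrifuged twice. Supernatants were analyzed by UPLC-TOFMS, with accurate mass (<10 ppm error) and MS/MS for identification.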

[2] = Drug level in wild type mouse feces treated with 50 mg/kg, po atazanavir by LC-MS/MS analysis; type: ADME, organism-based; parameters: dose 50 mg/kg, dosed compound name Azazanavir, route oral; settings: in vivo; method in brief: as §1
[3] = target: T1, Cytochrome P450 3A4 (Homo sapiens, UniProt P08684); test: Drug metabolism assessed as human CYP3A4-mediated formation at 50 uM by UPLC-TOFMS system; type: ADME; settings: recombinant enzyme
Method in brief: (§2)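 Each cDNA-expressed human P450 (CYP1A2, 2A6, 2B6, 2C8, 2C9, 2C19, 2D6, 2E1, 3A4; 2 pmol), plus a control, was incubated in PBS pH 7.4 with 50 μM substrate. After 5 min preincubation at 37°C, 1.0 mM NADPH (final) was added and the reaction ran 30 min with shaking. Ketoconazole (10 μM) was co-incubated as a CYP3A inhibitor, and NADPH-free incubations served as controls. Reactions were quenched with acetonitrile, centrifuged and analyzed by UPLC-TOFMS.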

[4] = target: Cytochrome P450 2D6 (Homo sapiens, UniProt P10635); test: Drug level assessed as human CYP2D6-mediated compound formation treated with atazanavir at 50 uM by UPLC-TOFMS system; type: ADME; settings: recombinant enzyme; method in brief: as §2
[5] = test system: Liver microsome; test: Drug metabolism in human liver microsomes treated with 50 uM atazanavir by LC-MS/MS analysis; type: ADME
Method in brief: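 Human liver microsomes (0.5 g protein/l) were incubated in PBS pH 7.4 with 50 μM substrate, in duplicate. After 5 min preincubation at 37°C, 1.0 mM NADPH (final) was added and the reaction ran 30 min with shaking; incubations without NADPH served as controls. Reactions were quenched with equal-volume acetonitrile, centrifuged and analyzed by UPLC-TOFMS.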

[6] = Drug excretion in wildtype mouse feces assessed as ((S)-1-{(1S,2S)-1-Benzyl-2-hydroxy-3-[N'-((S)-2-methoxycarbonylamino-3,3-dimethyl-butyryl)-hydrazino propylcarbamoyl}-2,2-dimethyl-propyl)-carbamic acid methyl ester formation at 50 mg/kg, po by LC-MS/MS analysis; type: ADME, organism-based; parameters: dose 50 mg/kg, dosed compound name Azazanavir, route oral; settings: in vivo; method in brief: as §1
[7] = (§3) Drug excretion in wildtype mouse urine assessed as {(S)-3-Hydroxy-1-[N'-[(2S,3S)-2-hydroxy-3-((S)-4-hydroxy-2-methoxycarbonylamino-3,3-dimethyl-butyrylamino)-4-phenyl-butyl]-N'-(4-pyridin-2-yl-benzyl)-hydrazinocarbonyl]-2,2-dimethyl-propyl}-carbamic acid methyl ester formation at 50 mg/kg, po by LC-MS/MS analysis; type: ADME, organism-based; parameters: dose 50 mg/kg, dosed compound name Azazanavir, route oral; settings: in vivo; method in brief: as §1
[8] = test system: Liver microsome; test: Drug metabolism in human liver microsomes assessed as (S)-methyl 3,3-dimethyl-1-oxo-1-(2-(4-(pyridin-2-yl)benzyl)hydrazinyl)butan-2-ylcarbamate formation at 50 uM by LC-MS/MS analysis; settings: in vitro
[9] = as §3, with “feces” for “urine”; type: ADME, organism-based; parameters: dose 50 mg/kg, dosed compound name Azazanavir, route oral; settings: in vivo; method in brief: as §1
[10] = test system: Liver microsome; test: Drug metabolism in human liver microsomes assessed as ((S)-1-{(1S,2S)-1-Benzyl-2-hydroxy-3-[N'-((S)-2-methoxycarbonylamino-3,3-dimethyl-butyryl)-hydrazino]-propylcarbamoyl}-2,2-dimethyl-propyl)-carbamic acid methyl ester formation at 50 uM by LC-MS/MS analysis; settings: in vitro
[11] = Drug excretion in wildtype mouse urine assessed as ((S)-1-{(1S,2S)-1-Benzyl-2-hydroxy-3-[N'-((S)-2-methoxycarbonylamino-3,3-dimethyl-butyryl)-N-(4-pyridin-2-yl-benzyl)-hydrazino]-propylcarbamoyl}-3-hydroxy-2,2-dimethyl-propyl)-carbamic acid methyl ester formation at 50 mg/kg, po by LC-MS/MS analysis; type: ADME, organism-based; parameters: dose 50 mg/kg, dosed compound name Azazanavir, route oral; settings: in vivo; method in brief: as §1
[12] = Drug excretion in wild type mouse assessed as (S)-methyl 3,3-dimethyl-1-oxo-1-(2-(4-(pyridin-2-yl)benzyl)hydrazinyl)butan-2-ylcarbamate formation at 50 mg/kg, po by LC-MS/MS analysis; type: ADME, organism-based; parameters: dose 50 mg/kg, dosed compound name Azazanavir, route oral; settings: in vivo; method in brief: as §1
[13] = (§4) Drug excretion in wildtype mouse urine assessed as ((S)-1-{(1S,2S)-1-Benzyl-2-hydroxy-3-[N'-((S)-2-methoxycarbonylamino-3,3-dimethyl-butyryl)-N-(4-pyridin-2-yl-benzyl)-hydrazino]-propylcarbamoyl}-3-hydroxy-2-hydroxymethyl-2-methyl-propyl)-carbamic acid methyl ester formation at 50 mg/kg, po by LC-MS/MS analysis; type: ADME, organism-based; parameters: dose 50 mg/kg, dosed compound name Azazanavir, route oral; settings: in vivo; method in brief: as §1
[14] = Drug excretion in wild type mouse urine assessed as methyl (S)-1-(2-((2S,3S)-3-((S)-2-amino-3,3-dimethylbutanamido)-2-hydroxy-4-phenylbutyl)-2-(4-(pyridin-2-yl)benzyl)hydrazinyl)-3,3-dimethyl-1-oxobutan-2-ylcarbamate formation at 50 mg/kg, po by LC-MS/MS analysis; type: ADME, organism-based; parameters: dose 50 mg/kg, dosed compound name Azazanavir, route oral; settings: in vivo; method in brief: as §1
[15] = Drug excretion in wild type mouse feces assessed as methyl (S)-1-((2S,3S)-4-(2-((S)-2-amino-3,3-dimethylbutanoyl)-1-(4-(pyridin-2-yl)benzyl)hydrazinyl)-3-hydroxy-1-phenylbutan-2-ylamino)-3,3-dimethyl-1-oxobutan-2-ylcarbamate formation at 50 mg/kg, po by LC-MS/MS analysis; type: ADME, organism-based; parameters: dose 50 mg/kg, dosed compound name Azazanavir, route oral; settings: in vivo; method in brief: as §1
[16] = Drug excretion in wildtype mouse feces assessed as ((S)-1-{(1S,2S)-1-Benzyl-2-hydroxy-3-[N'-((S)-2-methoxycarbonylamino-3,3-dimethyl-butyryl)-N-(4-pyridin-2-yl-benzyl)-hydrazino]-propylcarbamoyl}-3-hydroxy-2,2-dimethyl-propyl)-carbamic acid methyl ester formation at 50 mg/kg, po by LC-MS/MS analysis; type: ADME, organism-based; parameters: dose 50 mg/kg, dosed compound name Azazanavir, route oral; settings: in vivo; method in brief: as §1
[17] = target: T1, Cytochrome P450 3A4; test: Drug level assessed as human CYP3A4-mediated (S)-methyl 3,3-dimethyl-1-oxo-1-(2-(4-(pyridin-2-yl)benzyl)hydrazinyl)butan-2-ylcarbamate formation treated with 50 uM atazanavir by UPLC-TOFMS system; type: ADME; settings: recombinant enzyme; method in brief: as §2
[18] = Drug excretion in wild type mouse urine assessed as methyl (S)-1-((2S,3S)-4-(2-((S)-2-amino-3,3-dimethylbutanoyl)-1-(4-(pyridin-2-yl)benzyl)hydrazinyl)-3-hydroxy-1-phenylbutan-2-ylamino)-3,3-dimethyl-1-oxobutan-2-ylcarbamate formation at 50 mg/kg, po by LC-MS/MS analysis; type: ADME, organism-based; parameters: dose 50 mg/kg, dosed compound name Azazanavir, route oral; settings: in vivo; method in brief: as §1
[19] = Drug excretion in wild type mouse urine assessed as (S)-methyl 3,3-dimethyl-1-oxo-1-(2-(4-(pyridin-2-yl)benzyl)hydrazinyl)butan-2-ylcarbamate formation at 50 mg/kg, po by LC-MS/MS analysis; type: ADME, organism-based; parameters: dose 50 mg/kg, dosed compound name Azazanavir, route oral; settings: in vivo; method in brief: as §1
[20] = Drug excretion in wildtype mouse urine assessed as ((S)-1-{(1S,2S)-1-Benzyl-2-hydroxy-3-[N'-((S)-2-methoxycarbonylamino-3,3-dimethyl-butyryl)-hydrazino propylcarbamoyl}-2,2-dimethyl-propyl)-carbamic acid methyl ester formation at 50 mg/kg, po by LC-MS/MS analysis; type: ADME, organism-based; parameters: dose 50 mg/kg, dosed compound name Azazanavir, route oral; settings: in vivo; method in brief: as §1
[21] = Drug excretion in wild type mouse feces assessed as methyl (S)-1-(2-((2S,3S)-3-((S)-2-amino-3,3-dimethylbutanamido)-2-hydroxy-4-phenylbutyl)-2-(4-(pyridin-2-yl)benzyl)hydrazinyl)-3,3-dimethyl-1-oxobutan-2-ylcarbamate formation at 50 mg/kg, po by LC-MS/MS analysis; type: ADME, organism-based; parameters: dose 50 mg/kg, dosed compound name Azazanavir, route oral; settings: in vivo; method in brief: as §1
[22] = test system: Liver microsome; test: Drug metabolism in human liver microsomes assessed as methyl (S)-1-(2-((2S,3S)-3-((S)-2-amino-3,3-dimethylbutanamido)-2-hydroxy-4-phenylbutyl)-2-(4-(pyridin-2-yl)benzyl)hydrazinyl)-3,3-dimethyl-1-oxobutan-2-ylcarbamate formation at 50 uM by LC-MS/MS analysis; settings: in vitro
[23] = test system: Liver microsome; test: Drug metabolism in human liver microsomes assessed as ((S)-1-{(1S,2S)-1-Benzyl-2-hydroxy-3-[N'-((S)-2-methoxycarbonylamino-3,3-dimethyl-butyryl)-N-(4-pyridin-2-yl-benzyl)-hydrazino]-propylcarbamoyl}-3-hydroxy-2-hydroxymethyl-2-methyl-propyl)-carbamic acid methyl ester formation at 50 uM by LC-MS/MS analysis; settings: in vitro
[24] = test system: Liver microsome; test: Drug metabolism in human liver microsomes assessed as methyl (S)-1-((2S,3S)-4-(2-((S)-2-amino-3,3-dimethylbutanoyl)-1-(4-(pyridin-2-yl)benzyl)hydrazinyl)-3-hydroxy-1-phenylbutan-2-ylamino)-3,3-dimethyl-1-oxobutan-2-ylcarbamate formation by LC-MS/MS analysis
[25] = as §4, with “feces” for “urine”; type: ADME, organism-based; parameters: dose 50 mg/kg, dosed compound name Azazanavir, route oral; settings: in vivo; method in brief: as §1
[26] = test system: Liver microsome; test: Drug metabolism in human liver microsomes assessed as ((S)-1-{(1S,2S)-1-Benzyl-2-hydroxy-3-[N'-((S)-2-methoxycarbonylamino-3,3-dimethyl-butyryl)-N-(4-pyridin-2-yl-benzyl)-hydrazino]-propylcarbamoyl}-3-hydroxy-2,2-dimethyl-propyl)-carbamic acid methyl ester formation at 50 uM by LC-MS/MS analysis; settings: in vitro

T1 sequence (P08684 whole entry): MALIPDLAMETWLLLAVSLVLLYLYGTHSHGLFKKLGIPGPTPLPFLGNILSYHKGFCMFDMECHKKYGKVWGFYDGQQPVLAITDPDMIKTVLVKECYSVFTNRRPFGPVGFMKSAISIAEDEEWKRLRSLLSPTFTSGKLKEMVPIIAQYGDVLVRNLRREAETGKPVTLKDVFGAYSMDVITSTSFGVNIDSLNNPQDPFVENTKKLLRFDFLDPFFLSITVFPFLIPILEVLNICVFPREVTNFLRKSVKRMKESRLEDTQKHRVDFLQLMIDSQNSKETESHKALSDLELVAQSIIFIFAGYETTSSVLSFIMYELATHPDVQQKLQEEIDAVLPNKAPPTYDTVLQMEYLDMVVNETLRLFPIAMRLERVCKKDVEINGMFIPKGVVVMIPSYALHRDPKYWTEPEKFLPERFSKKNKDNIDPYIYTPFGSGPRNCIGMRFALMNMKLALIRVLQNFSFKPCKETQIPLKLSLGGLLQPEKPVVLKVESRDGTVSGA
Sequence of Cytochrome P450 2D6 (P10635 whole entry): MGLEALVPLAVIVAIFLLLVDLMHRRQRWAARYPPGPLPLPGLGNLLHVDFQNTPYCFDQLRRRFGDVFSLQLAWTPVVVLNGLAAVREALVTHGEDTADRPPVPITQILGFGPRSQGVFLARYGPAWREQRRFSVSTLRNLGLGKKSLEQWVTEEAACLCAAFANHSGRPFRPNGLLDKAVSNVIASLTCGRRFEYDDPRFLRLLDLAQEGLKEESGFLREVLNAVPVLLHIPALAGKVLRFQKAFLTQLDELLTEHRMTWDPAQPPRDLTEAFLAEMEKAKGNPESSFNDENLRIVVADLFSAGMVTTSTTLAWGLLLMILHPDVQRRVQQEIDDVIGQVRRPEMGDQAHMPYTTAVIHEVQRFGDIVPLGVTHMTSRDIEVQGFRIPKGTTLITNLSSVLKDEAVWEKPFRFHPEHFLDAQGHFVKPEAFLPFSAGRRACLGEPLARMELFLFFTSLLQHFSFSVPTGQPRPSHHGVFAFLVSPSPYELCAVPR

Compound recovery [1]: metabolite_detected | Compound recovery [2]: metabolite_detected | Compound recovery [3]: metabolite_detected | Compound recovery [4]: metabolite_detected | Compound recovery [5]: metabolite_detected
Structure (SMILES): COC(=O)N[C@H](C(=O)NNC[C@H](O)[C@H](Cc1ccccc1)NC(=O)[C@@H](NC(=O)OC)C(C)(C)C)C(C)(C)C

Compound recovery [1]: metabolite_detected | Compound recovery [2]: metabolite_detected | Compound recovery [5]: metabolite_detected
Structure (SMILES): COC(=O)N[C@H](C(=O)NN(Cc1ccc(-c2ccccn2)cc1)C[C@H](O)[C@H](Cc1ccccc1)NC(=O)[C@@H](NC(=O)OC)C(C)(C)CO)C(C)(C)C

Compound recovery [1]: metabolite_detected | Compound recovery [2]: metabolite_detected
Structure (SMILES): COC(=O)N[C@H](C(=O)N[C@@H](Cc1ccccc1)[C@@H](O)CN(Cc1ccc(-c2ccccn2)cc1)NC(=O)[C@@H](NC(=O)OC)C(C)(C)CO)C(C)(C)CO

Compound recovery [1]: metabolite_detected | Compound recovery [2]: metabolite_detected | Compound recovery [5]: metabolite_detected
Structure (SMILES): COC(=O)N[C@H](C(=O)NN(Cc1ccc(-c2ccccn2)cc1)C[C@H](O)[C@H](Cc1ccccc1)NC(=O)[C@@H](NC(=O)OC)C(C)(CO)CO)C(C)(C)C

Compound recovery [1]: metabolite_detected | Compound recovery [2]: metabolite_detected | Compound recovery [5]: metabolite_detected
Structure (SMILES): COC(=O)N[C@H](C(=O)NN(Cc1ccc(-c2ccccn2)cc1)C[C@H](O)[C@H](Cc1ccccc1)NC(=O)[C@@H](N)C(C)(C)C)C(C)(C)C

Compound recovery [1]: metabolite_detected | Compound recovery [2]: metabolite_detected | Compound recovery [5]: metabolite_detected
Structure (SMILES): COC(=O)N[C@H](C(=O)N[C@@H](Cc1ccccc1)[C@@H](O)CN(Cc1ccc(-c2ccccn2)cc1)NC(=O)[C@@H](N)C(C)(C)C)C(C)(C)C

Compound recovery [1]: metabolite_detected | Compound recovery [2]: metabolite_detected | Compound recovery [5]: metabolite_detected
Structure (SMILES): COC(=O)N[C@H](C(=O)NNCc1ccc(-c2ccccn2)cc1)C(C)(C)C

Compound recovery [1]: metabolite_detected | Compound recovery [2]: metabolite_detected | Compound recovery [5]: metabolite_detected
Structure (SMILES): COC(=O)N[C@H](C(=O)N[C@@H](Cc1ccccc1)[C@@H](O)CNN)C(C)(C)C

Compound recovery [2]: metabolite_detected
Structure (SMILES): COC(=O)N[C@H](C(=O)N[C@@H](Cc1ccccc1)[C@@H](O)C=O)C(C)(C)C

Compound recovery [6]: metabolite_detected | Compound recovery [7]: metabolite_detected | Compound recovery [8]: metabolite_detected | Compound recovery [9]: metabolite_detected | Compound recovery [10]: metabolite_detected | Compound recovery [11]: metabolite_detected | Compound recovery [12]: metabolite_detected | Compound recovery [13]: metabolite_detected | Compound recovery [14]: metabolite_detected | Compound recovery [15]: metabolite_detected | Compound recovery [16]: metabolite_detected | Compound recovery [17]: metabolite_detected | Compound recovery [18]: metabolite_detected | Compound recovery [19]: metabolite_detected | Compound recovery [20]: metabolite_detected | Compound recovery [21]: metabolite_detected | Compound recovery [22]: metabolite_detected | Compound recovery [23]: metabolite_detected | Compound recovery [24]: metabolite_detected | Compound recovery [25]: metabolite_detected | Compound recovery [26]: metabolite_detected
Structure (SMILES): COC(=O)N[C@H](C(=O)N[C@@H](Cc1ccccc1)[C@@H](O)CN(Cc1ccc(-c2ccccn2)cc1)NC(=O)[C@@H](NC(=O)OC)C(C)(C)C)C(C)(C)C [ATAZANAVIR]
